From PMC4201344 (ACS Chemical Biology, 2014)
Numbering of substitutions follows the chain as printed. Entries after “also recorded” stand apart in the source; their conditions may differ.

What was measured:
Assay type in all cases: cell-based, C. elegans
[1] = target: GluClβ homomeric receptor, wild type (Caenorhabditis elegans, UniProt Q17328); assay: two-electrode voltage clamp, Xenopus laevis oocytes; details: glutamate
[2] = system: GluClβ homomeric receptor, wild type; assay: as above; details: high expressing mutants of GluClβ
[3] = target: GluClβ T13′S (Caenorhabditis elegans, UniProt Q17328, T290S); assay: two-electrode voltage clamp, Xenopus laevis oocytes; details: glutamate
Method in brief: (§1)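 C. elegans GluClβ (mammalian codon-optimised) in pGEMhe, mutated by QuikChange; T7 mRNA. […] Voltage clamp at −60 mV in Ca-free ND96, pH 7.5. […] Peak currents taken from baseline, normalised, averaged per concentration, and fit to Hill equation (EC50, nH).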

[4] = system: GluClβ with α signal peptide, T6′S, Y156TAG F3–Phe; assay: two-electrode voltage clamp, Xenopus laevis oocytes, nonsense suppression; details: glutamate
[5] = target: GluClβ T6′S, R40A (Caenorhabditis elegans, UniProt Q17328, R66A/T283S); assay: two-electrode voltage clamp, Xenopus laevis oocytes; details: glutamate
[6] = target: GluClβ with α signal peptide (no T6′S) (Caenorhabditis elegans, UniProt Q17328); assay: as above; details: α signal peptide chimera vs wild type
[7] = target: GluClβ T6′S, Y206A (Caenorhabditis elegans, UniProt Q17328, T283S/Y232A); assay: two-electrode voltage clamp, Xenopus laevis oocytes; details: glutamate
Method in brief: as §1

[8] = system: GluClβ with α signal peptide, T6′S, F96TAG F2–Phe; assay: two-electrode voltage clamp, Xenopus laevis oocytes, nonsense suppression; details: glutamate
[9] = system: GluClβ Y206 3,5-Me2-Phe; assay: two-electrode voltage clamp, Xenopus laevis oocytes, nonsense suppression; details: glutamate
Method in brief: (§2)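 Site-specific TAG codon, read by 74mer THG73 tRNA ligated to dCA-acylated amino acid; NVOC removed by 5 min xenon-lamp irradiation just before injection. Oocytes coinjected with 37.5 ng mRNA plus ~1 μg/μL tRNA at 48 and 24 h pre-recording; unacylated 76mer tRNA served as read-through control.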

[10] = system: GluClβ T6′S, Y206TAG CN–Phe; assay: two-electrode voltage clamp, Xenopus laevis oocytes, nonsense suppression; details: glutamate
[11] = target: GluClβ L9′V (Caenorhabditis elegans, UniProt Q17328, L286V); assay: two-electrode voltage clamp, Xenopus laevis oocytes; details: glutamate
Method in brief: as §1

[12] = target: GluClβ A20′S (Caenorhabditis elegans, UniProt Q17328, A297S); assay: as above; details: glutamate
Method in brief: as §1

[13] = system: GluClβ T6′S, Y206TAG F1–Phe; assay: two-electrode voltage clamp, Xenopus laevis oocytes, nonsense suppression; details: glutamate
[14] = system: GluClβ with α signal peptide, T6′S, Y156TAG OMe–Phe; assay: two-electrode voltage clamp, Xenopus laevis oocytes, nonsense suppression; details: glutamate
Method in brief: as §2

[15] = target: T1, GluClβ A2′S (Caenorhabditis elegans, UniProt Q17328, A279S); assay: two-electrode voltage clamp, Xenopus laevis oocytes; details: glutamate
T1 sequence (Q17328 23-434 A279S): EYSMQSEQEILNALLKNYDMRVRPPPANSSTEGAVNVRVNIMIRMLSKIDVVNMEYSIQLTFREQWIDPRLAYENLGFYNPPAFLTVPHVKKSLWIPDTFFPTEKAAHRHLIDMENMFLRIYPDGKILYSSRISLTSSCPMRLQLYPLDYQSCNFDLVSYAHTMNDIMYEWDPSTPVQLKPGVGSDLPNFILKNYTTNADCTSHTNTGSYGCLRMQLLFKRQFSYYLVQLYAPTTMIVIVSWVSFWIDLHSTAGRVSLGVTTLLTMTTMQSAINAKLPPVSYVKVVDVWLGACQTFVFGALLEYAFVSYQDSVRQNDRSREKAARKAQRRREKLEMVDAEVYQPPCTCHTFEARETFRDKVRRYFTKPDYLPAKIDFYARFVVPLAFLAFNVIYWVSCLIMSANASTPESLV

[16] = system: GluClβ with α signal peptide, T6′S, Y156TAG F2–Phe; assay: two-electrode voltage clamp, Xenopus laevis oocytes, nonsense suppression; details: glutamate
[17] = system: GluClβ T6′S, Y206TAG Me–Phe; assay: as above; details: glutamate
[18] = target: T2, GluClβ with α signal peptide, T6′S, Y156F (Caenorhabditis elegans, UniProt Q17328, T283S/Y182F); assay: two-electrode voltage clamp, Xenopus laevis oocytes; details: glutamate
T2 sequence (Q17328 23-434 Y182F/T283S): T1 sequence (Q17328 23-434 A279S) with Y160F, S257A, T261S
Method in brief: as §1

GluClβ T6′S, R40A, sequence (Q17328 23-434 R66A/T283S): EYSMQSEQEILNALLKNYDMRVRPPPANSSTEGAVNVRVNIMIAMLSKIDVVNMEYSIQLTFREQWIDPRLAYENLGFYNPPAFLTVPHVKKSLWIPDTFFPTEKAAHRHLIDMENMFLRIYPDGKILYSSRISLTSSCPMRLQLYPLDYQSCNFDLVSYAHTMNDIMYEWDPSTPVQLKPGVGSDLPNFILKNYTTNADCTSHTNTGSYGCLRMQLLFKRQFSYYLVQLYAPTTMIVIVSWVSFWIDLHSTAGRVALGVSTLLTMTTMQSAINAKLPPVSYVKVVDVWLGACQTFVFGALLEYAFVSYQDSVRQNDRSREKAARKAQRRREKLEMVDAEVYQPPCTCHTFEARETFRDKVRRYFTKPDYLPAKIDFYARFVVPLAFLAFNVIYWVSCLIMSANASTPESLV
GluClβ T13′S, sequence (Q17328 23-434 T290S): as the sequence (Q17328 23-434 R66A/T283S) above, with A44R, S261T, T268S counted along it
GluClβ T6′S, Y206A, sequence (Q17328 23-434 Y232A/T283S): as the sequence (Q17328 23-434 R66A/T283S) above, with A44R, Y210A counted along it
GluClβ homomeric receptor, wild type (Caenorhabditis elegans, UniProt Q17328), sequence (Q17328 23-434): as the sequence (Q17328 23-434 R66A/T283S) above, with A44R, S261T counted along it
GluClβ with α signal peptide (no T6′S), sequence (Q17328 23-434): as the sequence (Q17328 23-434 R66A/T283S) above, with A44R, S261T counted along it
GluClβ A20′S, sequence (Q17328 23-434 A297S): as the sequence (Q17328 23-434 R66A/T283S) above, with A44R, S261T, A275S counted along it
GluClβ L9′V, sequence (Q17328 23-434 L286V): as the sequence (Q17328 23-434 R66A/T283S) above, with A44R, S261T, L264V counted along it

Question: Which Hill [1] does the source give for `N[C@@H](CCC(=O)O)C(=O)O` [glutamate] here?
Answer: The Hill was 2.5 ± 0.2.

Question: And the “concentration at which rapid desensitization occurs” value [2]?
Answer: Its value is “greater than 100 mM”.

Question: And the EC50 [3]?
Answer: Its EC50 is “not functional; also recorded: no response”.

Question: And the EC50 [4]?
Answer: Its EC50 is 65 ± 5 mM.

Question: What about the Hill [4] of the same compound?
Answer: Its Hill is 1.7 ± 0.1.

Question: What about the Imax [4] of the same compound?
Answer: Its Imax is 0.3–2 μA.

Question: What about the EC50 [5] of the same compound?
Answer: The EC50 was 1.1 ± 0.1 mM.

Question: And the Hill [5]?
Answer: Its Hill is 2.1 ± 0.1.

Question: What about the “increase in EC50” value [6] of the same compound?
Answer: The value was < 3 fold.

Question: What about the EC50 [7] of the same compound?
Answer: Its EC50 is “no response”.

Question: What about the EC50 [8] of the same compound?
Answer: The EC50 was 0.0047 ± 0.0001 mM.

Question: And the Hill [8]?
Answer: Its Hill is 4.1 ± 0.5.

Question: And the Imax [8]?
Answer: Its Imax is 0.04–1 μA.

Question: What about the receptor function [9] of the same compound?
Answer: Its receptor function is “nonfunctional”.

Question: What about the EC50 [10] of the same compound?
Answer: Its EC50 is 19 ± 1 mM.

Question: And the Hill [10]?
Answer: The Hill was 2.8 ± 0.2.

Question: And the Imax [10]?
Answer: The Imax was 0.8–6 μA.

Question: And the EC50 [11]?
Answer: The EC50 was “no response”.

Question: What about the EC50 [12] of the same compound?
Answer: The EC50 was “no response”.

Question: And the EC50 [13]?
Answer: The EC50 was 0.64 ± 0.01 mM.

Question: What about the Hill [13] of the same compound?
Answer: Its Hill is 2.8 ± 0.1.

Question: And the Imax [13]?
Answer: Its Imax is 0.04–0.34 μA.

Question: What about the EC50 [14] of the same compound?
Answer: Its EC50 is “nonfunctional; also recorded: no response”.

Question: What about the EC50 [15] of the same compound?
Answer: The EC50 was 0.63 ± 0.01 mM.

Question: And the Hill [15]?
Answer: Its Hill is 2.0 ± 0.1.

Question: And the Imax [15]?
Answer: The Imax was 0.6–6 μA.

Question: What about the EC50 [16] of the same compound?
Answer: Its EC50 is 49 ± 3 mM.

Question: What about the Hill [16] of the same compound?
Answer: The Hill was 1.8 ± 0.1.

Question: And the Imax [16]?
Answer: Its Imax is 0.2–4 μA.

Question: What about the EC50 [17] of the same compound?
Answer: Its EC50 is 0.098 ± 0.003 mM.

Question: And the Hill [17]?
Answer: The Hill was 2.4 ± 0.1.

Question: What about the Imax [17] of the same compound?
Answer: Its Imax is 0.05–7 μA.

Question: What about the EC50 [18] of the same compound?
Answer: The EC50 was 15 ± 1 mM.

Question: What about the Hill [18] of the same compound?
Answer: Its Hill is 2.3 ± 0.2.

Question: What about the Imax [18] of the same compound?
Answer: Its Imax is 1–5 μA.
